Our source for the yeast fitness values is the RNAGym collection of RNA variant scans (doi:10.1126/science.aae0568).

Variants at the floor of the assay were thinned out.

B1: tRNA (parent)
chain: GUUCCGUUGGCGUAAUGGUAACGCGUCUCCCUCCUAAGGAGAAGACUGCGGGUUCGAGUCCCGUACGGAACG

The data set covers variants of B1. As to the kind of experiment: yeast fitness relative to wild type (ratio to wild type); higher = fitter; tRNA-Arg(CCU), competitive growth, 37 C, YPD. A digest of the protocol:
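For this measurement, the tRNA-Arg(CCU) gene was varied by chemical synthesis at a 3% per-site mutation rate across 69 sites, and each variant was placed at the native genomic locus in Saccharomyces cerevisiae. The pooled strains went through a 24-hour competition in YPD at 37°C in six parallel replicates, with amplicons from start and end populations read by 100-nucleotide paired-end sequencing. Darwinian fitness relative to wild type followed from the change in each genotype's frequency. Genotypes needed ≥ 100 starting reads, and estimates < 0.5 were set to 0.5.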
For GUUCCGUUGGCGUAAUGGUAACGCGUCUCCCUCCUAGGGAGUAGACUGCGGGUUCGAGUCCCGUCCGGCACG [A37G A42U A65C A69C], the yeast fitness was ≤ 0.5.
The result for GUUCCGUUGGCGUAAUGGUAACGCGUCUCCCUCCUAAAGAGAAGACUGCGGGUUCGACUCCCGUAUGGAACG [G38A G58C C66U] reads 0.588; that for GUUCCGUUGGCGUAAUGGUAACGCGUCUCCCUCCUAGGGAGAAGACUGCGCGUUCGAGUCCCGUACGGAACG [A37G G51C], 0.601.
As for GUUCCGUUGGCGUAAUGGUAACGCGUCUCCCUCCUAUGGAGAAGUCUGCGGGUUCGAGUCCGGUACGGAACG [A37U A45U C62G], the figure is ≤ 0.5; as for GUUCCGUUGGCGUAAUGGUAACGCGUCUCCCUCCUAUGGAGAAGACUGCGGGUUCGAGCCCCGUACGGAACG [A37U U59C], 0.721; as for GUUCCGUUGGCGUAAUGGUAACGCGUCUCCCUCCUAUGGAGAAGACUGCGGGUUCGAGUCCCGUAAGGAACG [A37U C66A], 0.528.
The result for GUUCCGUUGGCGUAAUGGUAACGCGUCUCCCUCCUAGGGAGAACCCUGCAGGUUGGAGUCCCGUAAGGAACG [A37G G44C A45C G50A C55G C66A] reads ≤ 0.5; that for GUUCCGUUGGCGUAAUGGUAACGCGUCUCCCUCCUAGGGAGAAGACUGCGGGUUCGAGUCCCGUAUGGUACG [A37G C66U A69U], 0.674; that for GUUCCGUUGGCGUAAUGGUAACGCGUCUCCCUCCUAUGGAGAAGACUGCGGGUACGAGUCCCGUACGGAACG [A37U U54A], ≤ 0.5.
Consider GUUCCGUUGGCGUAAUGGUAACGCGUCUCCCUCCUAGGGAGAAGACUGCGGAUUGGAGUCCCGUACGGAACG [A37G G52A C55G], for which the yeast fitness was found to be 0.516.
On to GUUCCGUUGGCGUAAUGGUAACGCGUCUCCCUCCUAUGGAGGAGUCUGCGGGUUCGAGUCCCGUACCGAACG [A37U A42G A45U G67C], for which the yeast fitness is ≤ 0.5.
The result for GUUCCGUUGGCGUAAUGGUAACGCGUCUCCCUCCUAUGGAGAAGUCCGCGGGUUCGAGUCCGGUACGGAACG [A37U A45U U47C C62G] reads ≤ 0.5; that for GUUCCGUUGGCGUAAUGGUAACGCGUCUCCCUCCUAGGGAGAAGACUGCGGGUUCGAGUCCCGUACGGACCG [A37G A70C], 0.76.
Take GUUCCGUUGGCGUAAUGGUAACGCGUCUCCCUCCUAAAGAGCAGACUGCGGGUCCGAGUCCCGUACGGCACG [G38A A42C U54C A69C]: the yeast fitness is ≤ 0.5.
With GUUCCGUUGGCGUAAUGGUAACGCGUCUCCCUCCUAACGAGAAGACUGCGGGUUCGAGUCCCGUACGGAACG [G38C], the yeast fitness was 0.806.
Consider GUUCCGUUGGCGUAAUGGUAACGCGUCUCCCUCCUAAAGAGAAGACUGCGGGUUCGAGUCCCGUACGGAACG [G38A], for which the yeast fitness is 1.02.
As for GUUCCGUUGGCGUAAUGGUAACGCGUCUCCCUCCUAUGGAGAAGACUGAGGGUUCGAGUCCCGUUCGGAACG [A37U C49A A65U], the figure is ≤ 0.5; as for GUUCCGUUGGCGUAAUGGUAACGCGUCUCCCUCCUAAAGAGAAGACUGCGGGUUCGAAUCCCGUACGGAACG [G38A G58A], 1.06.
In the case of GUUCCGUUGGCGUAAUGGUAACGCGUCUCCCUCCUAGGGAGAAGGCUGCGGGUUCGAGUCCCGUACGGAACG [A37G A45G], the yeast fitness came out at 0.707.
In the case of GUUCCGUUGGCGUAAUGGUAACGCGUCUCCCUCCUACGGAGAAGACUGCGGGCUCGAGUCCCGAACGGAACG [A37C U53C U64A], the yeast fitness was 0.679.
Turning to GUUCCGUUGGCGUAAUGGUAACGCGUCUCCCUCCUAGGGAGCAGACUGCGGGUUCGAGUCCCGUACGGACCG [A37G A42C A70C], the yeast fitness was 0.729.
In the case of GUUCCGUUGGCGUAAUGGUAACGCGUCUCCCUCCUAACGAGAGGACUGCGGGUUCGAGUUCUGUACGGACCG [G38C A43G C60U C62U A70C], the yeast fitness is ≤ 0.5.
GUUCCGUUGGCGUAAUGGUAACGCGUCUCCCUCCUAUGGAGAAGACUGCGGGUUGGAGUCCCGUACGCAACG [A37U C55G G68C]: the yeast fitness was ≤ 0.5.
For GUUCCGUUGGCGUAAUGGUAACGCGUCUCCCUCCUAUGGAGAAGACUGCGGGUUCGAGUCCCGUCCGGAACG [A37U A65C], the yeast fitness came to 0.739.
In the case of GUUCCGUUGGCGUAAUGGUAACGCGUCUCCCUCCUAGGGAGAAGACAGCGGGUUAGACUCCCGUACGGAACG [A37G U47A C55A G58C], the yeast fitness was ≤ 0.5.
For the variant GUUCCGUUGGCGUAAUGGUAACGCGUCUCCCUCCUAUGGAGAAGACUGCGGGUUCGAGUCCCAUACGGAACG [A37U G63A], the yeast fitness was found to be 0.642.
As for GUUCCGUUGGCGUAAUGGUAACGCGUCUCCCUCCUAAAGAGAUGACUGCGGGUUCAAGUCCCGUACGGAACG [G38A A43U G56A], the yeast fitness is 0.596.
In the case of GUUCCGUUGGCGUAAUGGUAACGCGUCUCCCUCCUAAAGAGAAGACUGCGGGUCCGAGUCCCGUUCGGAACG [G38A U54C A65U], the yeast fitness is 0.581.
With GUUCCGUUGGCGUAAUGGUAACGCGUCUCCCUCCUAUGGAGAAGACUGCGGGUUCGAGUCCCCUACGGCACG [A37U G63C A69C], the yeast fitness was ≤ 0.5.
In the case of GUUCCGUUGGCGUAAUGGUAACGCGUCUCCCUCCUAUAGAGAAGACUGCGGGUUCGAGUCCCGUACGGAACG [A37U G38A], the yeast fitness was 0.631.
GUUCCGUUGGCGUAAUGGUAACGCGUCUCCCUCCUAAAGAGCAGACUGCGGGUCCGAGUCCGGUCAGGAACG [G38A A42C U54C C62G A65C C66A]: the yeast fitness is ≤ 0.5.
Take GUUCCGUUGGCGUAAUGGUAACGCGUCUCCCUCCUAGGGAGAACACUGCGGGUUCGUGUCCCGUACGCAACG [A37G G44C A57U G68C]: the yeast fitness was determined as 0.512.
As to GUUCCGUUGGCGUAAUGGUAACGCGUCUCCCUCCUAAAGAGAAGACUGCGGGUUCGAGUCCCGUACGGCACG [G38A A69C], the yeast fitness was determined as 0.847.
The result for GUUCCGUUGGCGUAAUGGUAACGCGUCUCCCUCCUAUGGCGAAGACUGCGAGUUCGAGUCCCGUACGGAACG [A37U A40C G51A] reads 0.687; that for GUUCCGUUGGCGUAAUGGUAACGCGUCUCCCUCCUAGGGCGACGACUGCGGGUUCGAGUCCCGUACUGAACG [A37G A40C A43C G67U], ≤ 0.5; that for GUUCCGUUGGCGUAAUGGUAACGCGUCUCCCUCCUAUGGAGAAGACUGCGGGUUCGAGUCCCGUCGGGAACG [A37U A65C C66G], ≤ 0.5.
Consider GUUCCGUUGGCGUAAUGGUAACGCGUCUCCCUCCUAUGGAGAAGACUGCGGGUUCGAGUCCCGAACGGAACG [A37U U64A], for which the yeast fitness amounted to 0.642.
